Measurements: ChEMBL document CHEMBL3045047, “Phytochemistry and nematicidal activity of the essential oils from 8 Greek Lamiaceae aromatic plants and 13 terpene components” (J Agric Food Chem, 2010)
Converted amounts (≈) assume the structure as drawn.

What was measured:
Assay type in all cases: functional, organism-based
Meloidogyne incognita [1] = test: Nematicidal activity against Meloidogyne incognita J2 (root-knot nematode) larvae immersed in compound solution for 24 hr assessed as reduction in larval motility
Procedure, shortened: (§1)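 J2 hatched at 28 °C in modified Baermann funnels from eggs extracted from roots with sodium hypochlorite. Ethanol stocks were diluted in water with Tween-20 (final ethanol ≤1%, Tween-20 ≤0.3% v/v), with water and solvent controls. Fifteen J2 per well, covered, dark, 28 °C. Motile/immotile scored microscopically. Control-corrected (Schneider-Orelli), six replicates, run twice. EC50 from log-logistic regression.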

Meloidogyne incognita [2] = test: Nematicidal activity against Meloidogyne incognita J2 (root-knot nematode) larvae immersed in compound solution for 96 hr assessed as reduction in larval motility; procedure, shortened: as §1
Meloidogyne incognita [3] = test: Nematicidal activity against Meloidogyne incognita J2 (root-knot nematode) larvae immersed in compound solution for 48 hr assessed as reduction in larval motility; procedure, shortened: as §1
Meloidogyne javanica = test: Nematicidal activity against Meloidogyne javanica J2 (root-knot nematode) larvae immersed in compound solution for 48 hr assessed as reduction in larval motility

| Compound | EC50 (Meloidogyne incognita [1]) | EC50 (Meloidogyne incognita [2]) | EC50 (Meloidogyne incognita [3]) | EC50 (Meloidogyne javanica) |
| --- | --- | --- | --- | --- |
| C/C=C/c1ccc(OC)cc1 [ANETHOLE] | 170 mg/L (≈ 1150 µM) | 124 mg/L (≈ 837 µM) | 140 mg/L (≈ 945 µM) |  |
| C=C1CC/C=C(\C)CC[C@@H]2[C@@H]1CC2(C)C [BETA-CARYOPHYLLENE] | > 1800 mg/L | 307 mg/L (≈ 1500 µM) | 433 mg/L (≈ 2120 µM) |  |
| Cc1ccc(C(C)C)cc1O [CARVACROL] | 264 mg/L (≈ 1760 µM) | 117 mg/L (≈ 779 µM) | 176 mg/L (≈ 1170 µM) | 0.128 uL/ml |
| C=C(C)[C@H]1CC=C(C)CC1 [D-LIMONENE] | > 1680 mg/L | > 1680 mg/L | > 1680 mg/L |  |
| CC12CCC(CC1)C(C)(C)O2 [EUCALYPTOL] | > 1840 mg/L | 1600 mg/L (≈ 10400 µM) | > 1840 mg/L |  |
| C=CCc1ccc(O)c(OC)c1 [EUGENOL] | 256 mg/L (≈ 1560 µM) | < 133 mg/L | 192 mg/L (≈ 1170 µM) |  |
| CC(C)=CCC/C(C)=C/CO [GERANIOL] | 237 mg/L (≈ 1540 µM) | 105 mg/L (≈ 681 µM) | 158 mg/L (≈ 1020 µM) |  |
| C=C(C)[C@@H]1CC=C(C)C(=O)C1 [L-CARVONE] | 115 mg/L (≈ 766 µM) | < 120 mg/L | < 120 mg/L |  |
| C=CC(C)(O)CCC=C(C)C (stereo unspecified) [LINALOOL] | 862 mg/L (≈ 5590 µM) | 284 mg/L (≈ 1840 µM) | 707 mg/L (≈ 4580 µM) |  |
| Cc1ccc(C(C)C)cc1 [P-CYMENE] | > 1720 mg/L | > 1720 mg/L | > 1720 mg/L |  |
| CC(C)=C1CC[C@@H](C)CC1=O [PULEGONE] | 150 mg/L (≈ 985 µM) | < 117 mg/L | < 117 mg/L | 0.205 uL/ml |
| CC1=CCC(O)(C(C)C)CC1 (stereo unspecified) [TERPINEOL] | 392 mg/L (≈ 2540 µM) | 168 mg/L (≈ 1090 µM) | 290 mg/L (≈ 1880 µM) |  |
| Cc1ccc(C(C)C)c(O)c1 [THYMOL] | 390 mg/L (≈ 2600 µM) | 160 mg/L (≈ 1070 µM) | 280 mg/L (≈ 1860 µM) |  |
